Assay outcomes deposited in PubChem by Sanford-Burnham Center for Chemical Genomics.
STEP block: STEP phosphatase inhibitors, primary screen, biochemical, fluorescence intensity, uHTS. inhibition, % at 20 µM. AID 588621, 2011. hit rate 0.25% among 360,000. recombinant STEP, OMFP fluorogenic substrate. Tyrosine-protein phosphatase non-receptor type 5 (Homo sapiens), P54829;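 active = inhibition at 20 µM, scaled per plate between control wells, above about 37%, limit read from the data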;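 note: 0% = DMSO with enzyme and substrate and 100% = substrate only without enzyme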
Target sequence (P54829 whole entry, looked up): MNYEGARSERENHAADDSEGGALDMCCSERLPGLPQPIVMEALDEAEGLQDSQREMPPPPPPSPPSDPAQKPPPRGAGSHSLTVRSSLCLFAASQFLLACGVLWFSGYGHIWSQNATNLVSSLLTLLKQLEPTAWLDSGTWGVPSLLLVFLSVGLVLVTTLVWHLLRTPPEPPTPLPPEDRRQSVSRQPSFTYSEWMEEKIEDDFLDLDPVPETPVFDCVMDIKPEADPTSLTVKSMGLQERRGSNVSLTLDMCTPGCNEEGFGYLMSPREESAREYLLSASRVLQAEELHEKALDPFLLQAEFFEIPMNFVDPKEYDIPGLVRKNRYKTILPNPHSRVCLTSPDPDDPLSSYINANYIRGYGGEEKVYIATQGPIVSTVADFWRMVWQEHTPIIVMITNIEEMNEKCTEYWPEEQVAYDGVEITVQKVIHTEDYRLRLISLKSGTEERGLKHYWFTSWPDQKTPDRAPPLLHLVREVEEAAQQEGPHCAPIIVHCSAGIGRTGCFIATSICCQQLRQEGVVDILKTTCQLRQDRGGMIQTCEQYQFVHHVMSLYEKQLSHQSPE
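Material: STEP (striatal-enriched tyrosine phosphatase) enzyme, cell-free; Compound dosing: 20 µM single dose in 1% DMSO; Technique: fluorescence read at 480 nm ex / 540 nm em; Times: reaction 20 min, ambient temperature; Medium: 50 mM Bis-Tris pH 6.0 with 2.5 mM DTT and 0.005% Tween 20; Also added: OMFP at 25 µM.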
DNMT1 block: human DNMT1 methyltransferase inhibitors, primary screen, biochemical, molecular beacon, fluorescence, HinP1I cleavage, uHTS; inhibition (reported as % activation of signal), % at 10 µM; DNA (cytosine-5)-methyltransferase 1 (Homo sapiens), P26358; hit rate 0.83% among 360,000; in the data active = inhibition above about 50%
Rpn11 inh: Rpn11 (PSMD14) deubiquitinase inhibitors, primary screen, biochemical, fluorescence polarization, uHTS. human 26S proteasome, Ub4-pepOG fluorescence polarization; 20S core pre-blocked with epoxomicin. inhibition, % at 20 µM. hit rate 0.59% among 360,000. AID 588493, 2011. 26S proteasome non-ATPase regulatory subunit 14 (Homo sapiens), O00487;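 active = inhibition at 20 µM, scaled to each plate's controls, above about 33%, limit read from the data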
Scp1 inh: Scp-1 phosphatase inhibitors, primary screen, biochemical, colorimetric, uHTS; Recombinant Scp1, phosphopeptide, malachite green phosphate absorbance; inhibition, % at 20 µM; hit rate 0.88% among 340,000;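 active = inhibition above about 50% at 20 µM, limit read from the data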;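 note: plate controls were DMSO wells with enzyme for no effect and wells lacking enzyme for full effect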
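System: SCP-1 catalytic domain; Reagent: Phospho 17-mer peptide substrate; Doses: one concentration, 20 µM, with 1.0% DMSO; Incubation: 45 min room-temperature reaction, 5 min colour, 30 min stabiliser; Signal: Phosphate-binding colour reagent, absorbance read at 630 nm.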
LMPTP block: LMPTP phosphatase inhibitors, primary screen, biochemical, fluorescence intensity, uHTS; recombinant LMPTP-A, OMFP fluorogenic substrate; Low molecular weight phosphotyrosine protein phosphatase (Homo sapiens), P24666; inhibition, % at 20 µM; hit rate 0.22% among 360,000;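 active = compounds that cut the enzyme signal by at least half of the control window in the single-dose screen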;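 note: plate controls were DMSO wells with enzyme plus substrate for no effect and substrate without enzyme for full effect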
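Assay system: LMPTP-A, protein tyrosine phosphatase of low molecular weight / Medium: pH 6.0 Bis-Tris buffer with DTT and Triton X-100 / Schedule: 50 min enzyme reaction at room temperature, protected from light / Measured by: endpoint fluorescence intensity from OMFP dephosphorylation / Read-out basis: % inhibition relative to no-enzyme and uninhibited control wells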
Rpn11 inh conf: Rpn11 (PSMD14) deubiquitinase inhibitors, confirmation, biochemical, fluorescence polarization, single concentration; purified human 26S proteasome, Ub4-pepOG fluorescence polarization; proteasome pretreated with epoxomicin; hit rate 29% among 1,900; inhibition, % at 20 µM; AID 602318, 2012; shares compounds with Rpn11 inh
MMP-2 inh: MMP-2 enzyme inhibition, confirmation, counter-screen for RPN11 inhibitor project, biochemical, fluorescence, single concentration. shares compounds with Rpn11 inh. inhibition, % at 20 µM. AID 602330, 2012. hit rate 4% among 1,900. recombinant MMP-2, FRET peptide cleavage fluorescence;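 note: human MMP-2 activated beforehand with APMA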
Thrombin FP: bovine thrombin protease inhibition, confirmation, counter-screen for Rpn11 inhibitor project, biochemical, fluorescence polarization, single concentration. shares compounds with Rpn11 inh. bovine thrombin cleavage of Ub4-pepOG. inhibition, % at 20 µM. hit rate 13% among 1,900. AID 602333, 2012;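 active = mean inhibition at least 40% at 20 µM, or signal 3 deviations below plate average, so some actives read negative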;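 note: plate controls were thrombin with DMSO for no effect and buffer wells lacking thrombin for full effect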
The depositor's hits bear a star; · = no result given; + = active, no number. The list is not random: actives were taken first. Their share in the collection is about 2%. Cut-off read from the data, not from the text of the source, unless noted: active = inhibition above about 40%; inactive = the rest.

SMILES	STEP block	DNMT1 block	Rpn11 inh	Scp1 inh	LMPTP block	Rpn11 inh conf	MMP-2 inh	Thrombin FP
O=[N+]([O-])c1ccc(COc2ccccc2/C=N/O)cc1	1	-1	0	-1	0	·	·	·
N#Cc1ccc(C(=O)Nc2cccc(S(=O)(=O)NC3=NCCC3)c2)cc1	-2	3	-4	-5	-1	·	·	·
COc1ccc2nc(COC(=O)c3cccc([N+](=O)[O-])c3)c(C(C)=O)[n+]([O-])c2c1	0	-6	1	-7	1	·	·	·
O=C(c1ccc(F)cc1)N1CCOCC1	-4	1	-1	-6	0	·	·	·
CCOc1ccccc1C(=O)NCC(=O)N1CCN(Cc2ccc3c(c2)OCO3)CC1	-4	0	0	-1	-1	·	·	·
COc1ccc(/C=c2\sc3nc(-c4ccccc4)c(-c4ccccc4)n3c2=O)cc1OC	6	-7	140*	-10	-1	-2	-22	-27
COc1ccc(N/C=C/C(=O)c2sc(-c3ccccc3)nc2C)cc1	2	-11	40*	-7	3	17	-15	-17
COc1ccc2c(C)cc(SCC(=O)Nc3nsc(-c4ccc(C)cc4)n3)nc2c1	0	0	-1	3	3	·	·	·
Cc1cc2c(c(=O)n1C1CC1)C(c1cccc(Cl)c1)C(C#N)=C(N)O2 (stereo unspecified)	0	-1	+	-3	0	8	-1	7
Cc1cc(=O)c2cc(C(=O)c3ccccc3)ccc2[nH]1	2	0	-3	5	1	·	·	·
CCOC(=O)C1=C(C)NC(=S)NC1C (stereo unspecified)	-2	2	0	-1	-2	·	·	·
O=C(CN1CCCC1)N/N=C/c1c(O)ccc2ccccc12	4	-22	46*	-12	1	1	-19	-11
CCOC(=O)C1=C(C)N=c2sc(=Cc3cc(Cl)c(OCC(=O)O)c(OC)c3)c(=O)n2C1c1ccccc1Cl (stereo unspecified)	6	5	51*	·	5	34	-20	65*
FC(F)Sc1ccc(NC(=S)NC2CCC(NC(=S)Nc3ccc(SC(F)F)cc3)CC2)cc1 (stereo unspecified)	2	3	143*	-6	0	9	21	-1
CN1/C(=C\C(=S)NC(=O)c2cccc(Br)c2)C(C)(C)c2ccccc21	7	6	48*	13	5	25	22	9
C=CCCC(=O)N1C[C@H]2CON(C)[C@H]2C[C@H]1c1ccc(N2CCCCC2)cc1	0	3	51*	·	-1	56*	10	45*
COc1ccc2nc(C)cc(N/N=C/c3ccc(F)cc3)c2c1	3	55*	69*	-3	7	4	-27	-41
COC(=O)c1ccc(CNC(=O)C(C)N=C2NS(=O)(=O)c3ccccc32)cc1 (stereo unspecified)	-2	2	-2	-5	-1	·	·	·
CC(C)N(Cc1ccccc1)C(=O)COC(=O)c1cnc(Cl)c(Cl)c1	-2	6	-2	-8	-1	·	·	·
N#Cc1cc(Sc2ccccn2)c(Sc2ccccn2)cc1C#N	0	-1	4	2	1	·	·	·
O=C(Cc1cccs1)N1CCC(c2nc3c(nnn3Cc3ccccc3)c(=O)[nH]2)CC1	-2	-1	53*	-3	-2	-5	-9	-9
